Measured values from publication PMC5069578 (Journal of Clinical Pharmacology, 2016).
Structures can show the parent of a compound that is named as a salt. Where two headings read alike, the source gives them in different places.

Columns and labels:
[1] = healthy volunteers and patients with advanced solid tumors; cited from earlier work
[2] = under physiological conditions; cited from earlier work
[3] = type: in vivo, human; details: for half-life / AUC(0-t) / Cmax / Tmax: human, plasma, 4 mg; for half-life: oral, Geometric mean (%CV) terminal half-life, N = 4; for AUC(0-t) / Cmax / Tmax: po, single 4-mg oral dose, n = 15; for AUC(0-t): Geometric mean AUC0-216 (%CV); for Cmax: Geometric mean Cmax (%CV); for Tmax: Median Tmax (range)
Procedure, shortened: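 Randomized 2-period, 2-sequence crossover: 4-mg immediate-release capsule on day 1 and day 15, either fasted (~10 h overnight) or fed (high-fat meal begun ≥30 min predose), alternating between periods; no food 4 h postdose. Plasma sampled predose to 216 h, LC-MS/MS (linear 0.5–500 ng/mL). Noncompartmental parameters; log AUC0-216 and Cmax by ANOVA (treatment, sequence, period fixed; patient-within-sequence random), back-transformed LS-mean ratios with 90% CIs.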

[4] = Safety and tolerability; type: in vivo, human
Procedure, shortened: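 Adverse events recorded throughout treatment and up to 30 days after last dose or start of subsequent antineoplastic therapy, graded by NCI CTCAE v4.03. Safety population comprised all patients given at least 1 dose of test compound (single 4-mg oral doses on days 1 and 15, fasted/fed crossover).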

[5] = ref Takeda, data on file; cited from earlier work
[6] = ref Takeda, data on file; cited from earlier work; remark: listed apart in the source
[7] = Biopharmaceutics Classification System; type: physicochemical; details: from solubility and permeability
[8] = cited from earlier work
[9] = fed vs fasted, ANOVA on log-transformed values

In the case of `CS(=O)(=O)CCNCc1ccc(-c2ccc3ncnc(Nc4ccc(OCc5cccc(F)c5)c(Cl)c4)c3c2)o1` [lapatinib], the “Change in bioavailability when administered with a high-fat breakfast” value [1] is listed as “large increases”.

For `CC(C)C[C@H](NC(=O)CNC(=O)c1cc(Cl)ccc1Cl)B1OC(=O)C(CC(=O)O)(CC(=O)O)O1` [ixazomib citrate], the “Hydrolysis to the biologically active boronic acid, ixazomib” value [2] is given as “rapid hydrolysis”.

For `CC(C)C[C@H](NC(=O)CNC(=O)c1cc(Cl)ccc1Cl)B(O)O` [ixazomib], the “Ratio of period 2 AUC to period 1 AUC (period effect)” value ([3]; ANOVA analysis, period 2 (day 15) vs period 1 (day 1)) was 2.21, the “Delay of median Tmax under fed conditions compared with fasted state” value ([3]; fed vs fasted) was “approximately 3 hours” and the “Reduction in peak plasma concentration (Cmax)” value ([3]; fed vs fasted) was 69%. The “Reduction in total systemic exposure (AUC)” value ([3]; fed vs fasted) was 28%, the “Least-squares geometric mean ratio (90%CI) of AUC0-216 (test/reference)” value [3, 9] was 0.72 (0.58‐0.89) and the “Least-squares geometric mean ratio (90%CI) of Cmax (test/reference)” value [3, 9] was 0.31 (0.21‐0.45). For the same compound, the half-life ([3]; day 1, fasted) was 189 h, the half-life ([3]; day 1, fed) was 198 h and the AUC(0-t) ([3]; fasted (reference)) was 1470 ng·h/mL. It also gave an AUC(0-t) ([3]; fed (test)) of 999 ng·h/mL, a Cmax ([3]; fasted (reference)) of 77 ng/mL and a Cmax ([3]; fed (test)) of 22.8 ng/mL. For the same compound, the Tmax ([3]; fasted (reference), immediate-release capsule) was 1.02 h, the Tmax ([3]; fed (test, high-calorie high-fat meal)) was 4 h and the “On-study deaths considered related to ixazomib” value ([4]; 3 on-study deaths) was “None”. The “Drug-related, reversible grade 1 peripheral neuropathy” value ([4]; 24 patients) was 1 case, the “Patients with TEAEs resulting in dose reduction” value ([4]; 24 patients) was 4% and the “Patients with any-grade drug-related TEAEs” value ([4]; 24 patients) was 83%. For the same compound, the “Patients with any-grade drug-related fatigue” value ([4]; 24 patients) was 25%, the “Patients with any-grade drug-related nausea” value ([4]; 24 patients) was 50% and the “Patients with any-grade drug-related vomiting” value ([4]; 24 patients) was 58%. For the same compound, the “Patients with at least 1 grade ≥3 TEAE” value ([4]; 24 patients) was 54%, the “Patients with at least 1 grade ≥3 drug-related TEAE” value ([4]; 24 patients) was 21% and the “Patients with drug-related serious AE” value ([4]; 24 patients) was 8%. The “Patients with grade ≥3 drug-related anemia” value ([4]; 24 patients) was 8%, the “Patients with grade ≥3 drug-related dehydration” value ([4]; 24 patients) was 4% and the “Patients with grade ≥3 drug-related fatigue” value ([4]; 24 patients) was 4%. For the same compound, the “Patients with grade ≥3 drug-related peripheral edema” value ([4]; 24 patients) was 4%, the “Patients with grade ≥3 drug-related vomiting” value ([4]; 24 patients) was 4% and the “Patients with vomiting leading to dose modification” value ([4]; 24 patients) was 8%. For the same compound, the “AE leading to discontinuation” value ([4]; safety population N = 24) was 7 (29) n (%), the “Any AE” value ([4]; safety population N = 24) was 24 (100) n (%) and the “Any drug-related AE” value ([4]; safety population N = 24) was 20 (83) n (%). For the same compound, the “Any drug-related grade ≥3 AE” value ([4]; safety population N = 24) was 5 (21) n (%), the “Any drug-related serious AE” value ([4]; safety population N = 24) was 2 (8) n (%) and the “Any grade ≥3 AE” value ([4]; safety population N = 24) was 13 (54) n (%). The “Any serious AE” value ([4]; safety population N = 24) was 12 (50) n (%), the “Any-grade drug-related AE: anemia” value ([4]; safety population N = 24) was 4 (17) n (%) and the “Any-grade drug-related AE: asthenia” value ([4]; safety population N = 24) was 2 (8) n (%). For the same compound, the “Any-grade drug-related AE: chills” value ([4]; safety population N = 24) was 2 (8) n (%), the “Any-grade drug-related AE: constipation” value ([4]; safety population N = 24) was 2 (8) n (%) and the “Any-grade drug-related AE: decreased appetite” value ([4]; safety population N = 24) was 3 (13) n (%). The “Any-grade drug-related AE: diarrhea” value ([4]; safety population N = 24) was 3 (13) n (%), the “Any-grade drug-related AE: fatigue” value ([4]; safety population N = 24) was 6 (25) n (%) and the “Any-grade drug-related AE: nausea” value ([4]; safety population N = 24) was 12 (50) n (%). The “Any-grade drug-related AE: thrombocytopenia” value ([4]; safety population N = 24) was 2 (8) n (%), the “Any-grade drug-related AE: vomiting” value ([4]; safety population N = 24) was 14 (58) n (%) and the “Any-grade drug-related AE: weight loss” value ([4]; safety population N = 24) was 4 (17) n (%). The “Grade ≥3 drug-related AE: anemia” value ([4]; safety population N = 24) was 2 (8) n (%), the “Grade ≥3 drug-related AE: dehydration” value ([4]; safety population N = 24) was 1 (4) n (%) and the “Grade ≥3 drug-related AE: fatigue” value ([4]; safety population N = 24) was 1 (4) n (%). For the same compound, the “Grade ≥3 drug-related AE: peripheral edema” value ([4]; safety population N = 24) was 1 (4) n (%), the “Grade ≥3 drug-related AE: vomiting” value ([4]; safety population N = 24) was 1 (4) n (%) and the On-study deaths ([4]; safety population N = 24) was 3 (13) n (%). For the same compound, the “Any-grade drug-related AE: rash” value ([4]; safety population N = 24, includes follicular rash, intermittent dark skin lesion, macular rash, maculopapular rash, pruritus) was 5 (21) n (%), the Solubility [5] was “highly soluble” and the Permeability [6] was “moderate”. For the same compound, the “Biopharmaceutics Classification System (BCS) class” value [7] was “class 3”, the Absolute oral bioavailability ([8]; 226 adult cancer patients, immediate-release capsules, estimated) was 60% and the “Dose and time dependence of PK” value [8] was “dose‐ and time‐independent PK”.
